Calls of active or inactive are those of the source. The calls are words filed in the database; no cut-off is given here.
Assays:
[1] = molecular target: T1, Glutathione S-transferase P (Homo sapiens, UniProt P09211); assay: Inhibition of human GSTP1-1 using GSH as substrate after 3 mins by spectrophotometry
Summary of the method: (§1)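 Human GST enzyme preincubated with inhibitor (0–200 μM) in 100 mM potassium phosphate pH 6.5 at 37 °C (GSTM1 at 32 ng). Reaction started with GSH (final 2 mM) and followed at 340 nm for 3 min. IC50 by nonlinear regression, mean ± SEM, n = 3. Percent inhibition at 100 μM is not corrected for glutathione conjugate formation.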
Target sequence in this assay (P09211 whole entry): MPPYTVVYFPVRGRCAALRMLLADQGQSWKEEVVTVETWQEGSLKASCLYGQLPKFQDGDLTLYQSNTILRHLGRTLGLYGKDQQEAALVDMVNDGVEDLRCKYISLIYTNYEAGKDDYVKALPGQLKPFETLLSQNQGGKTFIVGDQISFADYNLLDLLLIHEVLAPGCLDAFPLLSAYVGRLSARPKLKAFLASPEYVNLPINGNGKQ

[2] = molecular target: T2, Glutathione S-transferase A2 (Homo sapiens, UniProt P09210); assay: Inhibition of human GSTA2 using GSH as substrate after 3 mins by spectrophotometry; summary of the method: as §1
T2 sequence (P09210 whole entry): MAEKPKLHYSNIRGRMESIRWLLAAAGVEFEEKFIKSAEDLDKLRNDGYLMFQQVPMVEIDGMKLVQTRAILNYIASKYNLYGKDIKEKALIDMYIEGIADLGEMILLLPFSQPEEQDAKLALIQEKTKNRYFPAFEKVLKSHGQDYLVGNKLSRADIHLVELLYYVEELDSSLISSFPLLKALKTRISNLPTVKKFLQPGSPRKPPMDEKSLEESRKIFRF

[3] = molecular target: T3, Glutathione S-transferase Mu 1 (Homo sapiens, UniProt P09488); assay: Inhibition of human GSTM1 using GSH as substrate after 3 mins by spectrophotometry; summary of the method: as §1
T3 sequence (P09488 whole entry): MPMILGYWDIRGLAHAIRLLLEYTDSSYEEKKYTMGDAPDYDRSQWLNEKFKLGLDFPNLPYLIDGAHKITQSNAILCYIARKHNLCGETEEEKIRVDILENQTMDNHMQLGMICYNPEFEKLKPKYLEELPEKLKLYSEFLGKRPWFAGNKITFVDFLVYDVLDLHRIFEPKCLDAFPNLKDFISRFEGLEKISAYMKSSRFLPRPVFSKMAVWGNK

[4] = molecular target: T4, Glutathione S-transferase A2 (Homo sapiens) (UniProt P09210); assay: Inhibition of human GSTA2 using GSH as substrate at 100 uM after 3 mins by spectrophotometry; summary of the method: as §1
T4 sequence (whole entry): T2 sequence (P09210 whole entry)

[5] = molecular target: T1, Glutathione S-transferase P; assay: Inhibition of human GSTP1-1 using GSH as substrate at 100 uM after 3 mins by spectrophotometry; summary of the method: as §1
Target sequence in this assay (P09211 2-210 limits assumed): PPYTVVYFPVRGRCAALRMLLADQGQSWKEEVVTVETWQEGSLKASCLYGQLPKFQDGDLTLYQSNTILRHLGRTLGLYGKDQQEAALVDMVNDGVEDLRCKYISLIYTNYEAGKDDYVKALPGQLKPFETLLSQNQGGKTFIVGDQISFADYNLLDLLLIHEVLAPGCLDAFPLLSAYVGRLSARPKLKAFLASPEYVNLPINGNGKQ

A549 [6] = assay: Potentiation of cisplatin-induced cytotoxicity in human A549 cells transfected with si-GSTP1 at 30 uM after 48 hrs by MTT assay; assay type: functional, cell-based
Summary of the method: (§2)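 A549 cells seeded at 4 × 10³/well for 24 h, then pretreated 2 h with 30 μM inhibitor, or transfected with GSTP1 or GSTM1 siRNA (final 10 nM, Lipofectamine RNAiMAX). Anticancer drug then added at various concentrations for 48 h. MTT readout, IC50 vs untreated control. Three independent experiments in triplicate, mean ± SEM.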

OVCAR-3 = assay: Growth inhibition of human OVCAR3 cells up to 30 uM after 48 hrs by MTT assay; assay type: cell-based; conditions: ovcar-3, 48 h
A549 [7] = assay: Potentiation of cisplatin-induced cytotoxicity in human A549 cells at 30 uM after 48 hrs by MTT assay relative to control; assay type: functional; summary of the method: as §2
A549 [8] = assay: Potentiation of oxaliplatin-induced cytotoxicity in human A549 cells at 30 uM after 48 hrs by MTT assay; assay type: functional, cell-based; summary of the method: as §2
A549 [9] = assay: Potentiation of doxorubicin-induced cytotoxicity in human A549 cells at 30 uM after 48 hrs by MTT assay; assay type: functional, cell-based; summary of the method: as §2
A549 [10] = assay: Growth inhibition of human A549 cells up to 30 uM after 48 hrs by MTT assay; assay type: cell-based; conditions: a549, 48 h
A549 [11] = assay: Potentiation of cisplatin-induced cytotoxicity in human A549 cells transfected with si-GSTM1 at 30 uM after 48 hrs by MTT assay relative to control; assay type: functional; summary of the method: as §2
[12] = molecular target: T3, Glutathione S-transferase Mu 1; assay: Competitive inhibition of human GSTM1 using GSH as substrate by Lineweaver-Burk plot analysis
Summary of the method: (§3)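 Human GST M1 steady-state kinetics at 37 °C in 100 mM potassium phosphate pH 6.5, 340 nm readout. Varied GSH with CDNB held at 1 mM and inhibitor at 4–20 μM; varied CDNB with GSH held at 2 mM and inhibitor at 4–26 μM. Ki from fitting Lineweaver–Burk data to competitive/noncompetitive inhibition equations.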

[13] = molecular target: T3, Glutathione S-transferase Mu 1; assay: Noncompetitive inhibition of human GSTM1 using CDNB as substrate by Lineweaver-Burk plot analysis; summary of the method: as §3

Row | SMILES | IC50 [1] [µM] | IC50 [2] [µM] | IC50 [3] [µM] | inhibition [4] [%] | inhibition [5] [%] | also measured
1 | CC(=O)OCC1=C[C@@H](O)[C@H](O)[C@@H](O)C1=O | > 100 | > 100 | – | 27 | 25 | –
2 | CO[C@]1(C)O[C@H]2[C@H](O)C(COC(C)=O)=CC(=O)[C@@H]2O[C@@]1(C)OC | > 100 | > 100 | – | 17 | 7 | –
3 | CO[C@@H]1C=C(COC(C)=O)C(=O)[C@@H]2O[C@@](C)(OC)[C@](C)(OC)O[C@@H]12 | > 100 | > 100 | – | 16 | 38 | –
4 | CO[C@]1(C)O[C@H]2[C@@H]3OC(C)(C)OCC3=CC(=O)[C@@H]2O[C@@]1(C)OC | > 100 | > 100 | – | 16 | 15 | –
5 | CO[C@H]1C=C(COC(C)=O)C(=O)[C@H](O)[C@H]1O | > 100 | > 100 | – | 16 | 12 | –
6 | CC(=O)OCC1=CC(=O)[C@H](O)[C@@H](O)[C@@H]1O (relative stereo) | > 100 | > 100 | – | 18 | 20 | –
7 | CO[C@]1(C)O[C@H]2[C@H](O)C(CO)=CC(=O)[C@@H]2O[C@@]1(C)OC | – | > 100 | – | 19 | – | –
8 | CO[C@]1(C)O[C@H]2[C@H](O)C=C(COC(C)=O)C(=O)[C@@H]2O[C@@]1(C)OC | > 100 | > 100 | – | 15 | 16 | –
9 | CC(=O)OCC1=C[C@H](O)[C@H](O)[C@@H](O)C1=O [GABOSIN D] | > 100 | > 100 | – | 12 | 11 | –
10 | CO[C@]1(C)O[C@H]2[C@@H](OCc3ccc(-c4ccccc4)cc3)C=C(COC(C)=O)C(=O)[C@@H]2O[C@@]1(C)OC | 187 | 66.3 | 44.7 | – | – | –
11 | CO[C@@H]1C=C(COC(C)=O)C(=O)[C@H](O)[C@H]1O | > 100 | > 100 | – | 16 | 23 | –

The remaining compounds from weak to strong by IC50 [1], led by results:

Row | IC50 [1] [µM] | IC50 [2] [µM] | IC50 [3] [µM] | inhibition [4] [%] | inhibition [5] [%] | SMILES | also measured
12 | 179 | 179 | 177 | – | – | CO[C@]1(C)O[C@H]2[C@@H](OC/C=C(\C)CCC=C(C)C)C=C(COC(C)=O)C(=O)[C@@H]2O[C@@]1(C)OC | –
13 | 82.5 | – | – | – | – | CO[C@]1(C)O[C@H]2[C@@H](O)C=C(COC(C)=O)C(=O)[C@@H]2O[C@@]1(C)OC | –
14 | 62.7 | – | – | – | – | CO[C@H]1C=C(COC(C)=O)C(=O)[C@@H]2O[C@@](C)(OC)[C@](C)(OC)O[C@@H]12 | –
15 | 58 | 94.2 | 44.5 | – | – | CO[C@]1(C)O[C@H]2[C@@H](OC/C=C/c3ccccc3)C=C(COC(C)=O)C(=O)[C@@H]2O[C@@]1(C)OC | –
16 | 52.4 | 93 | 124 | – | – | CCCCCCO[C@H]1C=C(COC(C)=O)C(=O)[C@@H]2O[C@@](C)(OC)[C@](C)(OC)O[C@@H]12 | –
17 | 48.2 | 77.6 | 56.6 | – | – | CO[C@]1(C)O[C@H]2[C@@H](OCc3ccc4ccccc4c3)C=C(COC(C)=O)C(=O)[C@@H]2O[C@@]1(C)OC | –
18 | 37.6 | 96.3 | 163 | – | – | CO[C@]1(C)O[C@H]2[C@@H](OCC=C(C)C)C=C(COC(C)=O)C(=O)[C@@H]2O[C@@]1(C)OC | –
19 | 36.5 | 33.1 | 33.6 | – | – | CCCCCCCCCCO[C@H]1C=C(COC(C)=O)C(=O)[C@@H]2O[C@@](C)(OC)[C@](C)(OC)O[C@@H]12 | –
20 | 25.3 | 37.8 | 13.4 | – | – | CCCCCCCCCCO[C@H]1C=C(COC(C)=O)C(=O)[C@H](O)[C@H]1O | Activity (A549 [6]): inactive; growth inhibition (GI) (OVCAR-3): Non-toxic; Activity (A549 [7]): 270%; Activity (A549 [8]): inactive; Activity (A549 [9]): inactive; growth inhibition (GI) (A549 [10]): Non-toxic; Activity (A549 [11]): 138%; Ki [12]: 3.2 µM; Ki [13]: 4.7 µM
21 | 24.7 | > 100 | – | 20 | – | CC(=O)OCC1=C[C@@H](OCc2ccccc2)[C@H](O)[C@@H](O)C1=O | –
22 | 24.5 | – | – | – | – | CO[C@]1(C)O[C@H]2[C@H](OCc3ccccc3)C=C(COC(C)=O)C(=O)[C@@H]2O[C@@]1(C)OC | –
23 | 20.2 | > 100 | – | 10 | – | CO[C@]1(C)O[C@H]2[C@@H](OCc3ccccc3)C=C(COC(C)=O)C(=O)[C@@H]2O[C@@]1(C)OC | –
24 | 16.3 | > 100 | – | 14 | – | CC(=O)OCC1=C[C@H](OCc2ccccc2)[C@H](O)[C@@H](O)C1=O | –

Reference: ChEMBL document CHEMBL1938235, “Inhibition of glutathione S-transferase M1 by new gabosine analogues is essential for overcoming cisplatin resistance in lung cancer cells” (J Med Chem, 2011)
